Measurements taken from ChEMBL document CHEMBL1131050, “Benzoxazole derivatives as novel 5-HT3 receptor partial agonists in the gut” (J Med Chem, 1998).

Legend:
[1] = molecular target: T1, Serotonin 3 (5-HT3) receptor (Rattus norvegicus, UniProt P35563+Q9JJ16); experiment: Binding affinity for 5-hydroxytryptamine 3 receptor was determined by measuring displacement of [3H]GR-65630 from rat brain cortices
T1 sequence (P35563 whole entry): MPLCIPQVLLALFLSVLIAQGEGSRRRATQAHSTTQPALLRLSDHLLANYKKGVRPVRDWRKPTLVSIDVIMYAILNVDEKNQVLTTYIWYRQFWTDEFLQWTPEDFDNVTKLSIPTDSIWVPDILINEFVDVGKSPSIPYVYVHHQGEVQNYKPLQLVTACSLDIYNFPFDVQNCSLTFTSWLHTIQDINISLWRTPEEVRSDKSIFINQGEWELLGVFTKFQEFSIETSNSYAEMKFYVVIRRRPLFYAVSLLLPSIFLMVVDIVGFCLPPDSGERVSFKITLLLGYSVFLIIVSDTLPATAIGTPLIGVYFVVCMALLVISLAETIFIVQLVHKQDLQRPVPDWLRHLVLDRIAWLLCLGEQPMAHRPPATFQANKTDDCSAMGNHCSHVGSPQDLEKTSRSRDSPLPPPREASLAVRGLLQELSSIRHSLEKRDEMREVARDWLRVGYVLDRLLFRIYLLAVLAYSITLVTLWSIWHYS
T1 sequence (Q9JJ16 whole entry): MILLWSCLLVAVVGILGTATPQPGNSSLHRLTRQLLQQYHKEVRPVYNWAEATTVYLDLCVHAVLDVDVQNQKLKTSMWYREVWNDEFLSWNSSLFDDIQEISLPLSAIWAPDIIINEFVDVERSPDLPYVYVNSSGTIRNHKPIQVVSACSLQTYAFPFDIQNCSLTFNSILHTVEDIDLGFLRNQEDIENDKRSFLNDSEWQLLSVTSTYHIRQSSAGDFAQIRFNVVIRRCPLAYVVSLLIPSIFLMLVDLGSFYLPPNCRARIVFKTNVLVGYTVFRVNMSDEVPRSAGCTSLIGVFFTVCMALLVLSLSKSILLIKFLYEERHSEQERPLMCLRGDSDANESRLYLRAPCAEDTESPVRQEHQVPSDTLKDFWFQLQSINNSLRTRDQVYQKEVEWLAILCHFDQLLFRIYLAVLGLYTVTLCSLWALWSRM

[2] = molecular target: Beta-2 adrenergic receptor (Canis lupus familiaris) (UniProt P54833); experiment: Inhibitory activity against non-selective beta adrenergic receptor using [3H]DHA as radioligand at 10e-5 M concentration
[3] = test system: Alpha-1 adrenergic receptor (Rattus norvegicus); experiment: Inhibitory activity against Alpha-1 adrenergic receptor using [3H]prazosin as radioligand at 10e-5 M concentration
[4] = test system: Mus musculus; experiment: Transition time (time required to evacuate the glass bead) in the distal colon in mice at dose 3 mg/kg; format: functional
Procedure, shortened: (§1)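 Male mice fasted 4 h. Compound given sc 20 min before a 3 mm glass bead was inserted 3 cm into the distal colon; time to expel the bead was recorded. 8 animals per group, mean ± SEM. Compared with control by ANOVA followed by Steel's multiple range test, p < 0.05.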

[5] = test system: 5-HT3 receptor (Cavia porcellus); experiment: Maximal partial agonist activity at 5-hydroxytryptamine 3 receptor of isolated guinea pig ileum as ratio to 5-HT response
[6] = test system: Mus musculus; experiment: Inhibitory activity against 5-HT evoked diarrhea in mice, sc; format: functional; details: read-out: ID50 (the source's name)
[7] = molecular target: GABA-A receptor; anion channel (Homo sapiens) (UniProt P14867+P47870+P18507+P28472+P48169+Q99928+Q9UN88+P34903+O00591+O14764+Q8N1C3+P18505+P78334+P47869+P31644+Q16445); experiment: Inhibition of [3H]flunitrazepam binding to GABA-A central benzodiazepine receptor at 10e-5 M; format: protein-complex assay
[8] = molecular target: 5-hydroxytryptamine receptor 2A (Bos taurus) (UniProt Q75Z89); experiment: Inhibitory activity against 5-hydroxytryptamine 2 receptor using [3H]-ketanserin as radioligand at 10e-5 M concentration
[9] = test system: 5-HT3 receptor (Cavia porcellus); experiment: Potency of partial agonist action given by concentration producing 50% of individual maximal contraction of isolated guinea pig ileum
[10] = test system: Mus musculus; experiment: Transition time (time required to evacuate the glass bead) in the distal colon in mice at dose 0.3 mg/kg; format: functional; procedure, shortened: as §1
[11] = test system: Alpha-2 adrenergic receptor (Rattus norvegicus); experiment: Inhibitory activity against Alpha-2 adrenergic receptor using [3H]rauwolscine as radioligand at 10e-5 M concentration
[12] = molecular target: T2, 5-hydroxytryptamine receptor 1F (Rattus norvegicus) (UniProt P30940); experiment: Inhibitory activity against 5-hydroxytryptamine 1 receptor using [3H]5-HT as radioligand at 10e-5 M concentration
T2 sequence (whole entry): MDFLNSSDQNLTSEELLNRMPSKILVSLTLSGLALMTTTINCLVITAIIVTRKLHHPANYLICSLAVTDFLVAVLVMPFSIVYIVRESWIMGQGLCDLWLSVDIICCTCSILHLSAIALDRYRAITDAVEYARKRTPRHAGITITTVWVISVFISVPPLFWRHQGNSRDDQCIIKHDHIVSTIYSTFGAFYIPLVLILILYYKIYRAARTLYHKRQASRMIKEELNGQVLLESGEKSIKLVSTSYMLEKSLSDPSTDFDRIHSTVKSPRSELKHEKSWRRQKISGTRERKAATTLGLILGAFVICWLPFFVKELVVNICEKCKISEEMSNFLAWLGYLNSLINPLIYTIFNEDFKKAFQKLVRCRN

[13] = molecular target: T1, Serotonin 3 (5-HT3) receptor; experiment: Binding affinity for 5-hydroxytryptamine 3 receptor in rat cerebral cortex, determined by displacement of [3H]GR-65630; format: tissue-based
Procedure, shortened: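 Membranes from cortex of male Wistar rats (250–300 g); 0.04 mg membrane incubated with 0.2 nM […], 60 min, 22 °C; filtration, three washes, filter counting. Nonspecific binding defined with 1 mM ICS205-930. Six replicates per dose; displacement curves fitted by nonlinear regression to give IC50, converted to Ki by Cheng–Prusoff.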

[14] = molecular target: D(2) dopamine receptor (Homo sapiens) (UniProt P14416); experiment: Inhibitory activity against Dopamine receptor D2 using [3H]-spiperone as radioligand at 10e-5 M concentration
[15] = molecular target: D(1A) dopamine receptor (Mus musculus) (UniProt Q61616); experiment: Inhibitory activity against Dopamine receptor D1 using [3H]SCH-23390 as radioligand at 10e-5 M concentration at 10e-5 M concentration
[16] = molecular target: T3, 5-hydroxytryptamine receptor 1A (Mus musculus) (UniProt Q64264); experiment: Inhibitory activity against 5-hydroxytryptamine 1A receptor using [3H]8-OH-DPAT as radioligand at 10e-5 M concentration
T3 sequence (whole entry): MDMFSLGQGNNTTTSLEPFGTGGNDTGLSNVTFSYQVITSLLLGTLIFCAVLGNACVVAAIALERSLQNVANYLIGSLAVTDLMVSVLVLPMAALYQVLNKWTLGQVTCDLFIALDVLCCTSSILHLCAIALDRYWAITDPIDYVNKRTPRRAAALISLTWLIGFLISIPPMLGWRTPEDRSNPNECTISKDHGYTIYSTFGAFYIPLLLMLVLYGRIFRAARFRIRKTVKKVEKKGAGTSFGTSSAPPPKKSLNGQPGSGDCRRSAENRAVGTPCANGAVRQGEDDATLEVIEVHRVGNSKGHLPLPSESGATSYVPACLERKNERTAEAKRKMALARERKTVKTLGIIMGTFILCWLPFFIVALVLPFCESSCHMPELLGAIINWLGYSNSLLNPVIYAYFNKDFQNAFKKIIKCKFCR

[17] = species: Rattus norvegicus; experiment: Inhibitory dose against 5-HT-Evoked Bezold-Jarisch (B-J) reflex in rats; format: functional; details: read-out: ID50 (the source's name)
[18] = test system: Mus musculus; experiment: Transition time (time required to evacuate the glass bead) in the distal colon in mice at dose 30 mg/kg; format: functional; procedure, shortened: as §1
[19] = test system: Mus musculus; experiment: Transition time (time required to evacuate the glass bead) in the distal colon in mice at dose 1 mg/kg; format: functional; procedure, shortened: as §1

5-hydroxytryptamine receptor 2A (Bos taurus), sequence (Q75Z89 whole entry): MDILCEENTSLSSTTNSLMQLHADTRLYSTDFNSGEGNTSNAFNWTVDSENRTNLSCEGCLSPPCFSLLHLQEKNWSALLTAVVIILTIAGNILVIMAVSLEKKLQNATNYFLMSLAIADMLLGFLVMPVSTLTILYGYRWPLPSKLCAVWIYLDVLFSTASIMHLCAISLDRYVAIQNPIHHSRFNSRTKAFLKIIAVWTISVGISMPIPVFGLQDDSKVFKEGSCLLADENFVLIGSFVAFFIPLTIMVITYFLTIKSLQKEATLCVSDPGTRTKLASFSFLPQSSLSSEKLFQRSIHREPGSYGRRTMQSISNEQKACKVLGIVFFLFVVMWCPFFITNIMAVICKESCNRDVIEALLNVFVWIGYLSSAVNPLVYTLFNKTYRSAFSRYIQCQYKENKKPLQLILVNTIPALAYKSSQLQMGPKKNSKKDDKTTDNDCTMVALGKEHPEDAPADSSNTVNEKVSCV
D(2) dopamine receptor (Homo sapiens), sequence (P14416 whole entry): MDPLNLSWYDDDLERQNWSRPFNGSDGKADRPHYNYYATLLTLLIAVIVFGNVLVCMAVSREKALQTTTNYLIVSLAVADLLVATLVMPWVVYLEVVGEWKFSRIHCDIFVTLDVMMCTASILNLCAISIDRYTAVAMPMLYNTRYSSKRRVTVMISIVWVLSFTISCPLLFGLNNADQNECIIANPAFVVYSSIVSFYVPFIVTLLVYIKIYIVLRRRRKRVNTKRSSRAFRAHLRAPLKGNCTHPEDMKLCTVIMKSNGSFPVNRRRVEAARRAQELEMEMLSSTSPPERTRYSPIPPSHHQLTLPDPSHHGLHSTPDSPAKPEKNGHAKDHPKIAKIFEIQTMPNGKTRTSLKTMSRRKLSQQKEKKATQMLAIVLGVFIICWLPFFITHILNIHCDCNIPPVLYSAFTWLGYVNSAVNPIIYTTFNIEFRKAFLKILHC
D(1A) dopamine receptor (Mus musculus), sequence (Q61616 whole entry): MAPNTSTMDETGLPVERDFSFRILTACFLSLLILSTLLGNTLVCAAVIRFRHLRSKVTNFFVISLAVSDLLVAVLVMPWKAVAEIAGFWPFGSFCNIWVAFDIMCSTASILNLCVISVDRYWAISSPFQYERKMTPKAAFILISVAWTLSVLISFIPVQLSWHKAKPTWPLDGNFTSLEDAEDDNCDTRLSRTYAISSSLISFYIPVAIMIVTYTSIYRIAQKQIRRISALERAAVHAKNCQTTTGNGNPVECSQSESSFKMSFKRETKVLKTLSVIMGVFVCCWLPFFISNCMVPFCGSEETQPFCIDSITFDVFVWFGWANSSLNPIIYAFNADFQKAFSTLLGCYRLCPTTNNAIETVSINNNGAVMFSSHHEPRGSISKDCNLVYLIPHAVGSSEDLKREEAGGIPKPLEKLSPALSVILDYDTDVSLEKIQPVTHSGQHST
Beta-2 adrenergic receptor (Canis lupus familiaris), sequence (P54833 whole entry, looked up): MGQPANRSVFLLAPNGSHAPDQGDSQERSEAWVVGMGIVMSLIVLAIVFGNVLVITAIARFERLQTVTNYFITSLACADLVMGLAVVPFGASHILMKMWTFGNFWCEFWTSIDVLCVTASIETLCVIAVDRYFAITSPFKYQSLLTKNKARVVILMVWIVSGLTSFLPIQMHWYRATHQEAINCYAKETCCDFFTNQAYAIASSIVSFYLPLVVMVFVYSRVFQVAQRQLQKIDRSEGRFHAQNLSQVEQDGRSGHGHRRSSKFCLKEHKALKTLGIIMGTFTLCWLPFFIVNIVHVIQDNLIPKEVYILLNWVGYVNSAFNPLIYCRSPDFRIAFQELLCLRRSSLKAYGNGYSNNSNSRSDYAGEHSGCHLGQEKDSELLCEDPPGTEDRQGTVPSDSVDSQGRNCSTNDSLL

Structure (SMILES) | IA [5] | pD2 [9] | inhibition at 10^-7 M [13] [%] | also measured
Cc1cc(Cl)cc2nc(N3CCCN(C)CC3)oc12 | 0.12 | 7.76 | 98 | Ki [1]: 1.1 nM; inhibition [2]: 24%; inhibition [3]: 22%; Time [4]: 357.2 s; ED50 [6]: 0.3 mg/kg; inhibition [7]: 12%; inhibition [8]: 23%; Time [10]: 262.6 s; inhibition [11]: 33%; inhibition [12]: 14%; inhibition [14]: 5%; inhibition [15]: 18%; inhibition [16]: -3%; ED50 [17]: 0.0876 mg/kg; Time [18]: 328.8 s
Cc1cc2oc(N3CCN(C)CC3)nc2cc1Cl | 0.28 | 6.28 | 95 | 
CN1CCN(c2nc3cc(C(F)(F)F)ccc3o2)CC1 |  | < 5 | 22 | 
Cc1cccc2nc(N3CCN(C)CC3)oc12 | 0.58 | 5.46 | 77 | 
CN1C2CCCC1CC(NC(=O)c1nn(C)c3ccccc13)C2 (stereo not given) [GRANISETRON] |  |  |  | Time [4]: 827 s; Time [10]: 373 s; Time [19]: 614 s
c1ccc2oc(N3CCNCC3)nc2c1 |  |  | 83 | 
CN1CCN(c2nc3cc(Cl)ccc3o2)CC1 | 0.5 | 6.07 | 94 | 
CN1CCN(c2nc3ccccc3o2)CC1 | 0.62 | 5.01 | 55 | 
Cc1cc2nc(N3CCN(C)CC3)oc2cc1C | 0.66 | 6.16 | 32 | 
CCc1ccc2oc(N3CCN(C)CC3)nc2c1 |  | < 5 | 11 | 
Cc1cc(C)c2oc(N3CCN(C)CC3)nc2c1 | 0.62 | 6.32 | 94 | 
Cc1cccc2oc(N3CCN(C)CC3)nc12 |  | < 5 | 25 | 
CN1CCCN(c2nc3ccccc3o2)CC1 | 0.54 | 6.03 | 86 | 
CN1CCCN(c2nc3cc(Cl)ccc3o2)CC1 | 0.31 | 7 | 87 | 
CN1CCN(c2nc3cc(Br)ccc3o2)CC1 | 0.48 | 6.21 | 92 | 
Cc1ccc2oc(N3CCN(C)CC3)nc2c1 | 0.72 | 6 | 83 | 
c1ccc2oc(C3CCNCC3)nc2c1 | 0.31 | 5.59 | 39 | 
c1ccc2oc(N3CCCCC3)nc2c1 |  | < 5 |  | 
CN1CCN(c2nc3cc(F)ccc3o2)CC1 | 0.64 | 5.57 | 91 | 
Cc1c(Cl)cc2nc(N3CCN(C)CC3)oc2c1C | 0.14 | 6.67 | 101 | 
Cc1ccc2nc(N3CCN(C)CC3)oc2c1 | 0.85 | 5.15 | 74 | 
CN1CCN(c2nc3cc(Cl)cc(Cl)c3o2)CC1 | 0.14 | 6.51 | 62 | 
Cc1cc(Cl)cc2nc(N3CCN(C)CC3)oc12 | 0.24 | 6.7 | 85 | 
Cc1c(Cl)cc2nc(N3CCN(C)CC3)oc2c1Cl | 0.1 | 6.64 | 96 | 
